Results published in ChEMBL document CHEMBL1134668, “Hydrazinonaphthalene and azonaphthalene thrombopoietin mimics are nonpeptidyl promoters of megakaryocytopoiesis” (J Med Chem, 2001).

What was measured:
[1] = molecular target: T1, Thrombopoietin receptor (Homo sapiens) (UniProt P40238); test: Thrombopoietin luciferase activity in BAF-3 cells; type: cell-based; conditions: BaF3
T1 sequence (whole entry): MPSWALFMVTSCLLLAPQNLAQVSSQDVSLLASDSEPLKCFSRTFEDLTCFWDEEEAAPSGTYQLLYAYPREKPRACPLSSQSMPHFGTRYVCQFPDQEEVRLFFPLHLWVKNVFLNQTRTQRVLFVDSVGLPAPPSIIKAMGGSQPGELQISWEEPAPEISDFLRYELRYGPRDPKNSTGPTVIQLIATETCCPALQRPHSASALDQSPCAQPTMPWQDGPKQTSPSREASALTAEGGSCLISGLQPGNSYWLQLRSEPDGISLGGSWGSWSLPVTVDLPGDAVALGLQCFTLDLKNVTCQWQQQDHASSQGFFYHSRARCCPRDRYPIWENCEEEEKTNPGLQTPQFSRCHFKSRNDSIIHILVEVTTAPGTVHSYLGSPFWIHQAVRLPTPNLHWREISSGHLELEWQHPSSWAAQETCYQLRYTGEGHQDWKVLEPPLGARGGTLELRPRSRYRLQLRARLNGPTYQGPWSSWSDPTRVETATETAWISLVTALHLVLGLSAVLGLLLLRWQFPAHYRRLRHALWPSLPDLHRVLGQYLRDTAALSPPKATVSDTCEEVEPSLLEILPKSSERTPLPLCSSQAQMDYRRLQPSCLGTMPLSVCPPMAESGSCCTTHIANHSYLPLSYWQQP

[2] = Effective concentration required to inhibit UT7/TPO cell proliferation was determined.; type: functional, cell-based; conditions: Homo sapiens
Outline: (§1)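 UT7/TPO cells kept in IMDM/10% FBS/glutamine plus rhTPO, starved overnight without TPO. Cells (0.2 × 10^6/mL) in starving medium incubated with compounds (0.32% DMSO final) or rhTPO, 37 °C, 5% CO2, 72 h. Pellet DNA content read by BrdU kit. Mean value over control as % of maximal-TPO response, duplicates, plotted vs concentration for EC50.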

[3] = Compound tested for UT7/TPO cell proliferation activity (%TPO) using proliferation assay.; type: functional, Homo sapiens; outline: as §1
Thrombopoietin receptor = molecular target: T2, Thrombopoietin receptor (Homo sapiens, UniProt P40238); test: Effective concentration for thrombopoietin luciferase activity was determined in BAF-3 cells; type: cell-based, BaF3
T2 sequence (P40238 whole entry): T1 sequence (whole entry)

[4] = Effective concentration (EC50) required to inhibit CD34 cell differentiation; type: functional; conditions: Homo sapiens
Outline: (§2)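 Human bone marrow CD34+ cells from light density marrow cells (2 × 10^6 cells/mL) in IMDM with 20% v/v FCS and rhSCF 100 ng/mL, cultured with sample or TPO (maximal 100 ng/mL) for 10 days at 5% CO2 and 4% O2. Stained with FITC-anti-CD41 and FITC-anti-IgG1 isotype control, formaldehyde-fixed, flow cytometry; %CD41 = CD41 positive minus isotype positive.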

[5] = Compound tested for CD34+ cell differentiation activity (%TPO) using CD34+ differentiation assay; type: functional, Homo sapiens; outline: as §2

Row | Efficacy [1] | EC50 (Thrombopoietin receptor) | EC50 [4] | SMILES | EC50 [2] | Efficacy [3] | TPO [3] | TPO [5] | Efficacy [5]
1 | 34% | 2000 nM |  | Cc1[nH]n(-c2cccc(Cl)c2)c(=O)c1/N=N/c1c(O)cc(S(=O)(=O)O)c2ccccc12 | 500 nM | 45% |  |  | 
2 | 86% | 20 nM | 30 nM | Cc1[nH]n(-c2ccc(C(C)(C)C)cc2)c(=O)c1/N=N/c1c(O)cc(S(=O)(=O)O)c2ccccc12 |  |  | 100% | 100% | 
3 | 47% | 2000 nM |  | Cc1[nH]n(-c2ccc(Cl)cc2)c(=O)c1/N=N/c1c(O)cc(S(=O)(=O)O)c2ccccc12 |  | 75% |  |  | 
4 | 39% | 100 nM |  | Cc1[nH]n(-c2ccc(C(F)(F)F)cc2)c(=O)c1/N=N/c1c(O)cc(S(=O)(=O)O)c2ccccc12 |  | 100% |  |  | 
5 | 53% | 2000 nM |  | Cc1ccc(-n2[nH]c(C)c(/N=N/c3c(O)cc(S(=O)(=O)O)c4ccccc34)c2=O)cc1 |  | 90% |  |  | 
6 | 100% | 40 nM | 200 nM | Cc1ccc(-n2[nH]c(C)c(/N=N/c3c(O)cc(S(=O)(=O)O)c4ccccc34)c2=O)cc1C |  | 90% |  |  | 100%
7 | 62% | 40 nM | 100 nM | Cc1[nH]n(-c2cccc(C(F)(F)F)c2)c(=O)c1/N=N/c1c(O)cc(S(=O)(=O)O)c2ccccc12 |  |  |  |  | 95%
8 | 81% | 300 nM |  | Cc1[nH]n(-c2ccc(I)cc2)c(=O)c1/N=N/c1c(O)cc(S(=O)(=O)O)c2ccccc12 |  | 100% |  |  | 60%
9 | 67% | 200 nM |  | Cc1[nH]n(-c2ccc(Cl)c(Cl)c2)c(=O)c1/N=N/c1c(O)cc(S(=O)(=O)O)c2ccccc12 |  | 70% |  |  | 
